Hits are enriched below; roughly 2.3% of the tested compounds scored in any of these assays.
TRPC4 PAM: TRPC4 (mouse) allosteric potentiation; B-score at 10 µM; Q9QUQ5; HEK293 TRPC4beta/mu-opioid, DAMGO EC20, Fluo-4 Ca2+ flux; hits give high values; 310,000 tested, 0.42% active;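 active means B-score of calcium response area above 5 SD of library B-scores, with initial fluorescence ratio within 5 SD of library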
TRPC4 act: TRPC4 (mouse) channel activation. Q9QUQ5. HEK293 TRPC4beta/mu-opioid, Fluo4 calcium fluorescence; hits give high values. B-score at 10 µM. 310,000 tested, 0.49% active. AID 2237;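 active means B-score above 5 SD of library B-scores, and initial fluorescence ratio not above library mean plus 5 SD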;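 further: positive B-score marks a calcium rise read as TRPC4 activation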
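Assay system – TRPC4beta and mu-opioid receptor HEK293 stable cells · Measured by – Fluo4 fluorescence, kinetic · Schedule – dye loading 45 min room temperature, 110 s kinetic read · Read-out – B-scored integrated calcium fluorescence ratio · Controls – buffer and maximal DAMGO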
TRPC6 inhibitor: blocks the mouse TRPC6 cation channel. AID 2553. 310,000 tested, 1.1% active. HEK293-TRPC6, membrane potential dye, ACh-evoked depolarization; hits give low values. Q61143. B-score at 10 µM;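 active means B-score under library mean minus 3 SD, initial fluorescence not abnormally high, positive integrated signal ratio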;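 further: B-score derived from integrated fluorescence ratio over the kinetic read; more negative B-score means stronger inhibition of depolarization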
Target sequence (Q61143 whole entry, looked up): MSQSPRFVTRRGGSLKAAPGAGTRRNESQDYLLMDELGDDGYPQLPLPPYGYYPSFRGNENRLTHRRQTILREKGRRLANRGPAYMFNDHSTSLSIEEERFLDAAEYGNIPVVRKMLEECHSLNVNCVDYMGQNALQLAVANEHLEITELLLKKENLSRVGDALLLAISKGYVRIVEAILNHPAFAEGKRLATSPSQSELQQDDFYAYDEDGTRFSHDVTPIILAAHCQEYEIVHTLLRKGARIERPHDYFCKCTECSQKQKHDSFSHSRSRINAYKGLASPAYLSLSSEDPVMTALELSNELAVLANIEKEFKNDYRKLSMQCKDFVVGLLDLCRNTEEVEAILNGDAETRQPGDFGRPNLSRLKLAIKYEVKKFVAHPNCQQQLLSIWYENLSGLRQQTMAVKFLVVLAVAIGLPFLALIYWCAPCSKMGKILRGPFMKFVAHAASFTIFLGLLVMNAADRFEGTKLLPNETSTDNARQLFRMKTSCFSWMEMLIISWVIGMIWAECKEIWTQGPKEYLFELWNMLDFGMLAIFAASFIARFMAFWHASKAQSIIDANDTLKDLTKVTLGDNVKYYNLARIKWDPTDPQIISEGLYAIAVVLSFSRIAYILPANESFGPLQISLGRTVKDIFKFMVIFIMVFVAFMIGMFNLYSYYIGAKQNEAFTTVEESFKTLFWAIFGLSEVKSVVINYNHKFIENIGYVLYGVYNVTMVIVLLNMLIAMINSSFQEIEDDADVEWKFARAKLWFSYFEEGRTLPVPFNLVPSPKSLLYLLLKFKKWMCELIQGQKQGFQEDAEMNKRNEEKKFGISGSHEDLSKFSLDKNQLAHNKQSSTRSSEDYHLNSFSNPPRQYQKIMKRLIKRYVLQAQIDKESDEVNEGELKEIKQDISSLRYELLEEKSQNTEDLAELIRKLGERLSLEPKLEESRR
TRPC6 act: activates the mouse TRPC6 cation channel | B-score at 10 µM | HEK293-TRPC6 membrane potential dye fluorescence; hits give high values | 310,000 tested, 0.13% active;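 active means B-score of the integrated fluorescence ratio above library mean plus 3 SD, and starting fluorescence ratio within library mean plus 5 SD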;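 further: higher score means more depolarization so channel activation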
TRPC4 block: TRPC4 (mouse) channel inhibition; Q9QUQ5; 300,000 tested, 0.39% active; B-score at 10 µM; HEK293 TRPC4beta/mu-opioid, DAMGO-evoked Fluo4 calcium flux; hits give low values;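 active means B-score over 3 SD under the library average, no early fluorescence shift, positive overall ratio signal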
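Assay system: HEK293 cells with stable TRPC4beta plus mu-opioid receptor expression; Probe or stimulus: DAMGO in two steps, submaximal then maximal; Dosing: single-point compound dosing; Measured by: Fluo4 calcium-dye fluorescence, kinetic read; Read-out basis: B score from integrated Fluo4 fluorescence ratio.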
TRPC4 sel inh 2: second selectivity test of TRPC6 inhibitors: effect on mouse TRPC4 | 920 tested, 42% active | shares compounds with TRPC6 inhibitor | inhibition, % at 10 µM | HEK293 TRPC4/MOR, membrane potential dye fluorescence; channel activated by saturating DAMGO dose;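 active means compounds whose fluorescence signal differed from control wells by over 3 SD, either direction, in both duplicate plates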
TRPC4 spec: selectivity of TRPC6 inhibitors: effect on mouse TRPC4. 920 tested, 61% active. shares compounds with TRPC6 inhibitor. activity change, negative = inhibition, % at 10 µM. HEK293 TRPC4/mu-opioid, membrane potential fluorescence;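 active means rise or fall in signal beyond 3 SD of buffer-only wells in both replicate plates, either sign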;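 further: integrated kinetic ratio of fluorescence range over baseline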
HEK293 MPD ctr 2-1: parental HEK293 nonspecific activity of TRPC6 inhibitors, second screen; shares compounds with TRPC6 inhibitor; 920 tested, 31% active; signal change vs control, % at 10 µM; AID 2779; parental HEK293 membrane potential dye fluorescence; maximal acetylcholine challenge after compound addition;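 active means membrane potential signal moving either way by over 3 SD of the maximum-effect control, in both duplicate plates, meaning non-specific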
HEK293 MPD ctr-1: counter-screen for TRPC6 inhibitors: effect in parental HEK293 cells; shares compounds with TRPC6 inhibitor; membrane potential signal change, % at 10 µM; parental HEK293 membrane potential dye fluorescence; 920 tested, 60% active; AID 2780;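 active means membrane potential signal shifting up or down by more than 3 SD of buffer-only wells, on both duplicate plates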
HEK293 MPD ctr-2: counter-screen for TRPC6 modulators: effect in parental HEK293 cells. shares compounds with TRPC6 inhibitor. membrane potential dye fluorescence. membrane potential signal change, % at 10 µM. 2,400 tested, 51% active. AID 488924;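 active means membrane potential signal moves up or down beyond 5 SD from buffer-only wells, on both duplicate plates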
HEK293 MPD ctr 2-2: second counter-screen for TRPC6 modulators: effect in parental HEK293 cells | membrane potential dye fluorescence; after compound, maximal acetylcholine stimulation | inhibition, % at 10 µM | shares compounds with TRPC6 inhibitor | 2,400 tested, 14% active;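 active means membrane potential signal drops by more than 5 SD from the mean control signal, in both duplicate plates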
TRPC4 ctr mod: tests whether TRPC6 modulators also affect mouse TRPC4; HEK293 TRPC4/mu-opioid, membrane potential fluorescence; shares compounds with TRPC6 inhibitor; percent change from control (negative = decrease, positive = increase), % at 10 µM; 2,400 tested, 69% active; AID 488927;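 active means membrane potential signal moved up or down beyond 5 SD of buffer control wells, in both duplicate plates, actives on both sides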
TRPC4/MOR inh 2: second check of whether TRPC6 modulators also affect mouse TRPC4 | AID 488928 | shares compounds with TRPC6 inhibitor | inhibition, % at 10 µM | 2,400 tested, 55% active | HEK293 TRPC4/mu-opioid, membrane potential dye fluorescence; stimulated with maximal-effect DAMGO;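 active means drop in membrane potential signal beyond 5 SD of the control wells in both duplicate plates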;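 further: TRPC4 counter screen for TRPC6 hits run under conditions tuned for TRPC6 not TRPC4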
TRPC6 inh conf: mouse TRPC6 inhibitor confirmation. shares compounds with TRPC6 inhibitor. inhibition, % at 10 µM. 3,300 tested, 43% active. HEK293-TRPC6, membrane potential dye, ACh-evoked depolarization;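 active means fluorescence ratio falls more than 5 SD below the full-stimulation control mean, in both duplicate runs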;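 further: integrated fluorescence ratio of peak minus minimum over baseline after agonist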
TRPC6 act confirm: confirmation of mouse TRPC6 activators; shares compounds with TRPC6 inhibitor; HEK293-TRPC6 membrane potential dye fluorescence, FDSS; activation, % at 10 µM; 2,800 tested, 11% active;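 active means ratio signal rise beyond 5 SD above unstimulated control wells' mean, seen in both duplicate runs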
Large screens that a line does not name were inactive (follow-up assays come after a bar, where shown).

COC(=O)c1ccc(CN2CCC(Oc3ccc(C(=O)N4CCCCC4)cc3)CC2)cc1	TRPC6 inhibitor -5.72 | HEK293 MPD ctr-2 139.5% | HEK293 MPD ctr 2-2 inactive | TRPC4 ctr mod 15.0% | TRPC4/MOR inh 2 inactive | TRPC6 inh conf 45.5%
CNC(=S)NNC(=O)CSCc1c(Cl)cccc1Cl	none
O=C(c1cccc(F)c1)N1CCN(c2cccc(Cl)c2)CC1	TRPC6 inhibitor -16 | TRPC4 sel inh 2 inactive | TRPC4 spec 5.7% | HEK293 MPD ctr 2-1 inactive | HEK293 MPD ctr-1 2.7% | TRPC6 inh conf 59% | TRPC6 act confirm inactive
CCOC(=O)Oc1ccc2c(=O)c(Oc3cc(C)cc(C)c3)coc2c1	none
C/C(=N/NC(=O)c1cc2ccccc2cc1O)C1C(=O)c2ccccc2C1=O	none
Cc1ccc2nc3ccc(N4CCCC4)nn3c(=O)c2c1	TRPC6 inhibitor -6.9 | TRPC4 sel inh 2 inactive | TRPC4 spec -25% | HEK293 MPD ctr 2-1 42% | HEK293 MPD ctr-1 -324% | TRPC6 inh conf inactive | TRPC6 act confirm inactive
COc1ccc2c(c1OC)C(=O)N(c1ccc(C)c(C)c1)C2=O	none
Cc1cc(OCC(=O)NCCCn2ccnc2)c2c(C)c(C)c(=O)oc2c1	TRPC6 inhibitor -6.1 | HEK293 MPD ctr-2 -276% | HEK293 MPD ctr 2-2 inactive | TRPC4 ctr mod -48% | TRPC4/MOR inh 2 36% | TRPC6 inh conf inactive | TRPC6 act confirm inactive
CCOC(=O)CNC(=O)CCNS(=O)(=O)c1ccc2c(c1)c(=O)n(C)c(=O)n2C	none
Cc1ccc(C)c(NC(=O)CCN2C(=O)[C@@H]3Cc4ccccc4CN3C2=O)c1	none
CCOc1cc(/C=C2\SC(=NC)N(C)C2=O)cc(Cl)c1OC(C)=O	TRPC6 inhibitor -5 | HEK293 MPD ctr-2 inactive | HEK293 MPD ctr 2-2 inactive | TRPC4 ctr mod inactive | TRPC4/MOR inh 2 inactive | TRPC6 inh conf inactive | TRPC6 act confirm inactive
O=C1C(NS(=O)(=O)c2cccs2)=C(N2CCN(Cc3ccccc3)CC2)C(=O)c2ccccc21	TRPC6 inhibitor -7.28 | HEK293 MPD ctr-2 -135.5% | HEK293 MPD ctr 2-2 inactive | TRPC4 ctr mod -36.0% | TRPC4/MOR inh 2 72.5% | TRPC6 inh conf 57.5% | TRPC6 act confirm inactive
CCOC(=O)c1c(NC(C)=O)sc2c1CCN(Cc1ccccc1)C2	TRPC6 inhibitor -5.3 | HEK293 MPD ctr-2 -198% | HEK293 MPD ctr 2-2 inactive | TRPC4 ctr mod -34% | TRPC4/MOR inh 2 39% | TRPC6 inh conf inactive | TRPC6 act confirm inactive
CS(=O)(=O)N(CCc1ccccc1)CC(=O)N1CCN(c2ccccc2F)CC1	none
O=C(NC1CCCN(Cc2ccc(Cl)cc2)C1)c1ccnc(Cl)c1 (stereo unspecified)	none
COCCNC(=S)Nc1ccc2nc(N3CCOCC3)cc(C)c2c1	none
CC(C)(C)NC(=S)N/N=C\c1ccc(-c2ccc([N+](=O)[O-])cc2)o1	TRPC4 PAM 16, TRPC6 act 17.6 | HEK293 MPD ctr-2 inactive | HEK293 MPD ctr 2-2 inactive | TRPC4 ctr mod 51.0% | TRPC4/MOR inh 2 inactive | TRPC6 inh conf inactive | TRPC6 act confirm inactive
Brc1ccccc1/C=N/Nc1ccc2ccccc2n1	TRPC6 inhibitor -6.2 | HEK293 MPD ctr-2 inactive | HEK293 MPD ctr 2-2 inactive | TRPC4 ctr mod inactive | TRPC4/MOR inh 2 56% | TRPC6 inh conf inactive | TRPC6 act confirm inactive
CCOC(=O)C1CCN(CC(=O)Nc2ccc(OC)c(Cl)c2)CC1	none
CN(C)c1ccc(/C=C/C(=O)c2c(O)c3ccccc3oc2=O)cc1	TRPC4 act 102, TRPC6 act 131 | HEK293 MPD ctr-2 active | HEK293 MPD ctr 2-2 active | TRPC4 ctr mod 491.5% | TRPC4/MOR inh 2 144.5% | TRPC6 act confirm 943.5%
CN1CCc2c(sc3nc(SCC(N)=O)n(-c4ccc(Cl)cc4)c(=O)c23)C1	none
O=C(c1ccco1)N1CCCC(c2nc3c(nnn3Cc3cccc(Cl)c3)c(=O)[nH]2)C1 (stereo unspecified)	TRPC6 inhibitor -5.2 | HEK293 MPD ctr-2 inactive | HEK293 MPD ctr 2-2 inactive | TRPC4 ctr mod 17% | TRPC4/MOR inh 2 inactive | TRPC6 inh conf 50% | TRPC6 act confirm inactive
CCCCCCCCCCOC(=O)C[N+](C)(C)C/C=C(/C)Cl	TRPC6 inhibitor -5.3 | HEK293 MPD ctr-2 134% | HEK293 MPD ctr 2-2 inactive | TRPC4 ctr mod 30% | TRPC4/MOR inh 2 42% | TRPC6 inh conf 64%
Nc1cc(=O)[nH]c(=O)n1Cc1ccco1	TRPC6 inhibitor -5.3 | HEK293 MPD ctr-2 inactive | HEK293 MPD ctr 2-2 inactive | TRPC4 ctr mod inactive | TRPC4/MOR inh 2 inactive | TRPC6 inh conf inactive | TRPC6 act confirm inactive
CCOC(=O)C1CCCN(C(=O)c2cc3c(C)nc4ccccc4c3o2)C1 (stereo unspecified)	TRPC6 inhibitor -6.86 | TRPC4 sel inh 2 inactive | TRPC4 spec 4.0% | HEK293 MPD ctr 2-1 inactive | HEK293 MPD ctr-1 3.1% | TRPC6 inh conf 61.1% | TRPC6 act confirm inactive
COc1ccc(N(C(=O)c2snc(C(N)=O)c2N)C(C(=O)NCc2ccc(F)cc2)c2ccc(C)o2)c(OC)c1 (stereo unspecified)	none
O=C1Nc2ccccc2/C1=N\N=C\C1=C(N2CCOCC2)C(=C\c2ccccc2)/CC1	TRPC6 inhibitor -9.5 | TRPC4 sel inh 2 33% | TRPC4 spec -29% | HEK293 MPD ctr 2-1 -22% | HEK293 MPD ctr-1 -326% | TRPC6 inh conf 90% | TRPC6 act confirm inactive
O=S(=O)(c1ccccc1)c1nnn2c1nc(NC1CCN(Cc3ccccc3)CC1)c1ccccc12	none
CC1CCCN(CCCNC(=O)c2cc3c(Cl)nc4ccccc4c3s2)C1 (stereo unspecified)	none

Assay outcomes as filed in PubChem BioAssay.
